b-catenin transl – modulators of beta-catenin nuclear translocation. HeLa beta-catenin nuclear translocation, immunofluorescence imaging. 0.3% of 190,000 active. nuclear translocation activity, % at 5 µM;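 active means nuclear translocation activity above 50% at 5 µM, with a well cell count of 50 or more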;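 further: per-cell ratio of nuclear to cytoplasmic median beta-catenin stain intensity; plate controls were DMSO negative control for no effect and GSK-3 inhibitor IX positive control for full effect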
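assay system = human HeLa cells, endogenous beta-catenin | times = compound treatment 24 h, 37°C, 5% CO2 | detection = Anti-beta-catenin immunofluorescence on PFA-fixed, Triton-permeabilized cells, DAPI nuclei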
Lmaj promast – reduces viability of Leishmania major promastigotes | 9% of 200,000 active | resazurin fluorescence viability | AID 1063 | inhibition, % at 10 µM; in the data active means inhibition above about 50%;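 further: promastigotes grown with compound for 44 hours at 28 °C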
Dynein transport – blocks dynein driven cargo transport along microtubules | 3617.4 mouse cells, GR-EGFP nuclear translocation imaging; test concentration mostly 20 µM; stimulated with dexamethasone, 1 µM; stronger effect = lower value | z-score, hits read low | 0.47% of 220,000 active | AID 1381;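 active means plate z-score of nuclear minus cytoplasmic receptor signal below a set negative limit, without overly bright fluorescence or cell loss, cut at about -3.5 in these data, passing the limit was not always enough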;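 further: z-score of nuclear minus cytoplasmic ring GR-EGFP intensity difference per well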
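Also added: dexamethasone, 1.0 µM final. Medium: tet-free, stripped-serum medium. Detection: fixed, Hoechst-stained cells imaged at 10x for EGFP. Read-out: nuclear-to-cytoplasmic GR-EGFP distribution per well. Times: induction 48 h, compound 1 h, agonist 30 min.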
MT stabilizer – stabilizes microtubules in HeLa cells; HeLa tubulin immunostaining HCS, 24 h; share of cells brighter than vehicle mean+2SD; % tubulin-high responders, % at 10 µM; 0.83% of 200,000 active;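 active means plate Z-score above 3 for both tubulin-high and condensed-nucleus cell shares, with cell loss under 80%, at 10 µM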;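 further: anti alpha tubulin signal scored within the nucleus-defined area of each cell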
CHOP inhibitor – CHOP inhibition in unfolded protein response; inhibition, % at 10 µM; 3.8% of 220,000 active; CHO-K1 CHOP-promoter luciferase, tunicamycin-induced, 15-18 h;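 active means compounds that reduced the stress-induced luciferase reporter signal by more than about 70% of percent inhibition, limit read from the data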;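 further: 0% = tunicamycin plus vehicle and 100% = wells without tunicamycin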
Autophagy mod – modulators of autophagy; calls only at 10 µM (by protocol); MEF GFP-LC3 puncta imaging; test concentration mostly 10 µM; 0.98% of 190,000 active;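 active means percentage of spot-positive cells more than 3 SD above its plate mean, without a fluorescence outlier flag or 80% toxicity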;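 further: spot-positive cell cutoff set from DMSO-treated cells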
Numbers without * were called inactive; i = inactive; / = not tested or not shown; + = active, no number. Rows were chosen to be rich in hits. Some 12% of all compounds tested hit in one or more screens of this group.

SMILES	b-catenin transl	Lmaj promast	Dynein transport	MT stabilizer	CHOP inhibitor	Autophagy mod
COCCNC(=O)c1ccc2c(c1)NC(=O)CS2	-4	-3	-0.5	2	5	i
CN(c1ccc([N+](=O)[O-])cc1/C=N/NC(=O)COc1ccccc1)C1CCCCC1	1	91*	-0.81	2	-1	i
CCC(c1nnc(SCC(=O)Nc2cc(Cl)ccc2C#N)n1C1CCCCC1)N(C)C (centres undefined)	-1	77*	0.65	3	7	i
Cc1cc(NC(=O)CCC(=O)N(c2ccccc2)C(C(=O)NC2CCCC2)c2cccs2)no1 (centres undefined)	-3	8	-0.37	3	58	i
Cc1ccc(S(=O)(=O)N(C)C)cc1NC(=O)CN1C(=O)NC2(CCCc3ccccc32)C1=O (centres undefined)	0	72*	0.074	2	43	i
Cc1sc2nc(CSc3ccc([N+](=O)[O-])cc3)[nH]c(=O)c2c1C	-1	-7	-0.99	3	45	i
CCS(=O)(=O)CCSC(=N)N	/	5	-0.97	4	3	i
O=C(Nc1ccc(CN2CCOCC2)cc1)c1ccc(-c2cccc(Cl)c2)o1	-3	99*	-0.041	1	4	i
OC(CN1CCN(Cc2ccccc2)CC1)c1ccc(F)cc1 (centres undefined)	2	96*	1.8	3	-13	i
CN(C)CCn1c(N)nc2ccccc21	1	/	-0.53	/	1	/
CCCCn1c(/C=N/Nc2nc3ccccc3[nH]2)nc2ccccc21	-1	100*	0.71	3	-39	i
Nc1nc(NCC2CCCO2)nc(Nc2ccccc2)c1[N+](=O)[O-] (centres undefined)	/	14	-0.96	2	18	i
COc1ccccc1NC(=O)N(Cc1ccc2c(c1)OCO2)Cc1nc2ccccc2c(=O)[nH]1	-5	-6	-0.38	1	47	i
Cc1oc(-c2ccc(Cl)cc2)nc1CN1CCCC(C(=O)NCCCN2CCOCC2)C1 (centres undefined)	-2	76*	1.1	5	19	i
COc1ccc(Nc2nc(C)nc3sc4c(c23)CCC4)cc1O	2	4	-0.12	21*	-1	i
CCOCCCNC(=O)/C(C#N)=C/c1cc(Br)c(O)c(Br)c1	50*	/	0.63	/	34	/
CCc1ccc(NC2=NCC(c3ccccc3)S2)cc1 (centres undefined)	-1	5	0.4	3	67	i
CC1C/C(=N\NC(=S)NCc2ccccc2)CC(C)(C)C1 (centres undefined)	3	99*	-0.63	2	56	i
CCOc1ccccc1C(=O)N(CN1CCCC1=O)c1cccc(Cl)c1	-3	-3	-0.39	5	-7	i
Cc1ccc2nc(-c3cccnc3SCC(=O)N3c4ccccc4CC3C)[nH]c2c1 (centres undefined)	0	12	0.063	2	-17	i
COC(=O)c1cccc(NC(=O)NC2CCCN2S(=O)(=O)c2ccc(Cl)cc2)c1 (centres undefined)	/	76*	0.43	2	18	i
COc1ccc(CN(CC2CCC(C(=O)O)CC2)C(=S)Nc2cc(C)ccc2C)cc1 (centres undefined)	0	2	-1.4	2	-18	i
Cc1cc(C)cc(Nc2nc(-c3ccc(S(=O)(=O)N4CCCC4)cc3)cs2)c1	0	99*	2.5	19*	21	i
Cc1ccc(S(=O)(=O)/N=C(\Nc2cc(C)on2)c2ccc(Cl)cc2)cc1	-3	-6	-0.94	3	20	i
Cn1c(=O)c2c(nc(SCC(=O)N3CCc4ccccc43)n2Cc2ccc(F)cc2)n(C)c1=O	/	16	2.1	2	/	i
Cc1[nH]n(-c2nc(-c3ccc(Cl)cc3)cs2)c(=O)c1N=Nc1ccc(O)cc1	1	71*	-1.8	6	58	i
CCN(CC)CCNC(=O)c1ccc(N)cc1	/	-6	-0.84	3	-3	i
COc1cc(/C=N/NC(=O)COc2c(C)cc([N+](=O)[O-])cc2C)ccc1OC(=O)c1ccccc1Br	-1	73*	-0.52	2	76*	i
CN(Cc1ccccc1)C(=O)C1CCCN(Cc2ccc(Cl)cc2)C1 (centres undefined)	3	89*	-0.094	3	-21	i
CCC(C)(C)c1nnc(NC(=O)c2cccc([N+](=O)[O-])c2)s1	-3	-2	0.54	1	22	i

Source: PubChem
